Measurements from ChEMBL document CHEMBL1155093 (Bioorg Med Chem Lett, 2008).

Key:
LS174T = test: Cytotoxicity against human LS174T cells assessed as viability upto 100 uM by MTT assay; type: functional
Summary of the method: (§1)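 MTT viability read-out; cells exposed to a concentration range of drug for 48 h. Three separate experiments, each run in triplicate.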

Cytochrome P450 3A4 = Cytochrome P450 3A4 (Homo sapiens, UniProt P08684); test: Inhibition of CYP3A4 in human liver microsome; type: ADME, microsomes
Chain of Cytochrome P450 3A4 (P08684 whole entry): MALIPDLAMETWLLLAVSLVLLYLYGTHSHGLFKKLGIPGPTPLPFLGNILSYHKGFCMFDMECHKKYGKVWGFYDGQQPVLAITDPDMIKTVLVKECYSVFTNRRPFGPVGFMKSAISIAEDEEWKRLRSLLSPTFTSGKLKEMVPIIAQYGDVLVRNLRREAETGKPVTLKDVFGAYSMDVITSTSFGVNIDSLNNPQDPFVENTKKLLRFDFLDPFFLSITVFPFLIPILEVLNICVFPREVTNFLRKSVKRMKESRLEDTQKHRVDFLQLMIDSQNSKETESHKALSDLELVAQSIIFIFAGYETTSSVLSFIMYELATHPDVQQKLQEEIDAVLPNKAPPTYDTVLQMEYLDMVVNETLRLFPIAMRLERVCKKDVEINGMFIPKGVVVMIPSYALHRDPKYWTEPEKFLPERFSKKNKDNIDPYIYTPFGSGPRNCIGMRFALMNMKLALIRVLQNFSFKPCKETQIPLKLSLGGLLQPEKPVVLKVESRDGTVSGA
Summary of the method: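 Pooled human liver microsomes 0.1 mg/mL, midazolam 5 µM, NADPH 1 mM, 5 min reaction. Time-dependent variant: 30 min preincubation without midazolam, then midazolam added for 5 min. 1-Hydroxymidazolam measured against DMSO control; IC50 and maximum inhibition taken from the concentration–%Inh plot.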

[1] = Cytotoxicity against human CRL cells assessed as viability upto 100 uM by MTT assay; type: cell-based; details: read-out: Activity; summary of the method: as §1
[2] = target: T1, Nuclear receptor subfamily 1 group I member 2 (Homo sapiens, UniProt O75469); test: Inhibition of refampicin-mediated PXR activation in HepG2 cells; type: cell-based
T1 sequence (O75469 whole entry): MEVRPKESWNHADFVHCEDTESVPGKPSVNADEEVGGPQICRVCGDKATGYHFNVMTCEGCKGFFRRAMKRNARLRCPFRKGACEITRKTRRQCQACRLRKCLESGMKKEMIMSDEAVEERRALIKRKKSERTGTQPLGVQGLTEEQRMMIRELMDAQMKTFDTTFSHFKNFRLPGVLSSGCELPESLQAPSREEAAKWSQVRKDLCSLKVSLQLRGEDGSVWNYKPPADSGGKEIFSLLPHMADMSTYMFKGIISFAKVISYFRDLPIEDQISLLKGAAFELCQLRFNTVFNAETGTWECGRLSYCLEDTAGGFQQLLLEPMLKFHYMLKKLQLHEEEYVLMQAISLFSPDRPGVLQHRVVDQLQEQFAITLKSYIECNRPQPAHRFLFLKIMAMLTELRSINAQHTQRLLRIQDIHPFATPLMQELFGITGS
Summary of the method: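 HepG2 cells transiently co-transfected with PXR-pcDNA3 and Cyp3A-Luc, cryopreserved and thawed into charcoal/dextran-FBS medium. Co-incubated with 10 µM rifampicin plus compound at ten concentrations (1:3 dilution, 0.1% DMSO final), 24 h at 37 °C; luciferase luminescence. Percent inhibition computed; IC50 and Imax taken from the concentration–%Inh plot.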

SK-OV-3 = test: Cytotoxicity against human SKOV3 cells assessed as viability upto 100 uM by MTT assay; type: functional; summary of the method: as §1
Caco-2 = test: Cytotoxicity against human Caco-2 cells assessed as viability upto 100 uM by MTT assay; type: functional; summary of the method: as §1
[3] = target: T1, Nuclear receptor subfamily 1 group I member 2; test: Induction of PXR transactivation in HepG2 cells; type: cell-based
Summary of the method: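 HepG2 cells transiently transfected with PXR-pcDNA3 and Cyp3A-Luc reporter, cryopreserved, then thawed into DMEM with 5% charcoal/dextran FBS. Ten concentrations, 1:3 serial dilution, DMSO 0.1% final; 24 h at 37 °C. Luciferase luminescence read. % activation relative to 10 µM rifampicin (total) and DMSO (blank); EC50 and Emax from concentration–%Act plot.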

IC50 (Cytochrome P450 3A4)	inhibition (INH) [2]	Activity [3]	Structure (SMILES)	Activity (LS174T)	viability [1]	Activity (SK-OV-3)	Activity (Caco-2)
> 40 µM	103%	10%	CC(=O)N1CCN(c2ccc(OC[C@H]3CO[C@@](C)(c4ccc(F)cc4F)O3)cc2)CC1	98%	98%	98%	98%
			CC(=O)N1CCN(c2ccc(OC[C@H]3CO[C@](Cn4ccnc4)(c4ccc(Cl)cc4Cl)O3)cc2)CC1 [KETOCONAZOLE]	65%	65%	65%	65%
	109%	10%	CC(=O)N1CCN(c2ccc(OCC3COC(C)(c4ccc(Cl)cc4Cl)O3)cc2)CC1 (stereo not drawn)				
